In ChEMBL document CHEMBL1926550, “Synthesis and antibacterial activity of naphthyridone derivatives containing mono/difluoro-methyloxime pyrrolidine scaffolds” (2012):
Converted amounts (≈) assume the structure as drawn.

Columns and labels:
Assay type in all cases: functional
Escherichia coli [1] = experiment: Antibacterial activity against Escherichia coli 10-1 after 18 hrs by two fold serial dilution method; settings: 10-1, 18 h
Outline: (§1)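 Agar two-fold serial dilution in melted Mueller-Hinton agar, final concentrations 128 down to 0.008 μg/mL. Plates inoculated with 10⁴ cfu and incubated at 35 °C for 18 h. MIC taken as the lowest concentration giving no visible growth on the plate.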

Escherichia coli [2] = experiment: Antibacterial activity against Escherichia coli 10-2 after 18 hrs by two fold serial dilution method; settings: 10-2, 18 h; outline: as §1
Escherichia coli [3] = experiment: Antibacterial activity against Escherichia coli 10-3 after 18 hrs by two fold serial dilution method; settings: 10-3, 18 h; outline: as §1
Klebsiella pneumoniae [4] = experiment: Antibacterial activity against Klebsiella pneumoniae 09-2 after 18 hrs by two fold serial dilution method; settings: 09-2, 18 h; outline: as §1
Klebsiella pneumoniae [5] = experiment: Antibacterial activity against Klebsiella pneumoniae 10-1 after 18 hrs by two fold serial dilution method; settings: 10-1, 18 h; outline: as §1
Klebsiella pneumoniae [6] = experiment: Antibacterial activity against Klebsiella pneumoniae 10-3 after 18 hrs by two fold serial dilution method; settings: 10-3, 18 h; outline: as §1
Pseudomonas aeruginosa [7] = experiment: Antibacterial activity against Pseudomonas aeruginosa ATCC 27853 after 18 hrs by two fold serial dilution method; settings: ATCC 27853, 18 h; outline: as §1
Pseudomonas aeruginosa [8] = experiment: Antibacterial activity against Pseudomonas aeruginosa 10-1 after 18 hrs by two fold serial dilution method; settings: 10-1, 18 h; outline: as §1
Pseudomonas aeruginosa [9] = experiment: Antibacterial activity against Pseudomonas aeruginosa 10-2 after 18 hrs by two fold serial dilution method; settings: 10-2, 18 h; outline: as §1
Pseudomonas aeruginosa [10] = experiment: Antibacterial activity against Pseudomonas aeruginosa 10-3 after 18 hrs by two fold serial dilution method; settings: 10-3, 18 h; outline: as §1
Pseudomonas aeruginosa [11] = experiment: Ratio of ciprofloxacin ED50 to compound ED50 for Pseudomonas aeruginosa 10-1 infected KM mouse systemic infection model
Pseudomonas aeruginosa [12] = experiment: Ratio of gemifloxacin ED50 to compound ED50 for Pseudomonas aeruginosa 10-1 infected KM mouse systemic infection model
[13] = system: Staphylococcus epidermidis; experiment: Antibacterial activity against methicillin-resistant Staphylococcus epidermidis 10-4 after 18 hrs by two fold serial dilution method; settings: 10-4, 18 h
Outline: (§2)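 Agar two-fold serial dilution in melted Mueller-Hinton agar, 128 to 0.008 μg/mL. Plates inoculated with 10⁴ cfu, incubated 35 °C for 18 h. MIC taken as lowest concentration giving no visible growth on the plate.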

Staphylococcus aureus [14] = experiment: Antibacterial activity against methicillin-resistant Staphylococcus aureus 10-2 infected KM mouse systemic infection model assessed as decrease in mouse mortality administered orally twice after 1 and 4 hrs post infection measured up to 7 days; settings: 10-2, po
Outline: (§3)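 Strains grown on MH agar at 35 °C for 18 h, suspended in gastric mucin. Male KM mice (19–21 g), groups of 10, infected intraperitoneally with 0.5 mL at 5–10× MLD. Four oral dose levels per drug at 1 and 4 h post infection. Mortality followed 7 days; ED50 with 95% confidence limits by Bliss method.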

[15] = system: Staphylococcus epidermidis; experiment: Antibacterial activity against methicillin-resistant Staphylococcus epidermidis 10-4 infected KM mouse systemic infection model assessed as decrease in mouse mortality administered orally twice after 1 and 4 hrs post infection measured up to 7 days; settings: 10-4, po; outline: as §3
Escherichia coli [16] = experiment: Antibacterial activity against Escherichia coli 10-2 infected KM mouse systemic infection model assessed as decrease in mouse mortality administered orally twice after 1 and 4 hrs post infection measured up to 7 days; settings: 10-2, po; outline: as §3
Klebsiella pneumoniae [17] = experiment: Antibacterial activity against Klebsiella pneumoniae 10-3 infected KM mouse systemic infection model assessed as decrease in mouse mortality administered orally twice after 1 and 4 hrs post infection measured up to 7 days; settings: 10-3, po; outline: as §3
Pseudomonas aeruginosa [18] = experiment: Antibacterial activity against Pseudomonas aeruginosa 10-1 infected KM mouse systemic infection model assessed as decrease in mouse mortality administered orally twice after 1 and 4 hrs post infection measured up to 7 days; settings: 10-1, po; outline: as §3
[19] = system: Staphylococcus epidermidis; experiment: Ratio of ciprofloxacin ED50 to compound ED50 for methicillin-resistant Staphylococcus epidermidis 10-4 infected KM mouse systemic infection model
[20] = system: Staphylococcus epidermidis; experiment: Ratio of gemifloxacin ED50 to compound ED50 for methicillin-resistant Staphylococcus epidermidis 10-4 infected KM mouse systemic infection model
Enterococcus faecium [21] = experiment: Antibacterial activity against Enterococcus faecium 09-1 after 18 hrs by two fold serial dilution method; settings: 09-1, 18 h; outline: as §1
Staphylococcus aureus [22] = experiment: Antibacterial activity against Staphylococcus aureus ATCC 25923 after 18 hrs by two fold serial dilution method; settings: ATCC 25923, 18 h; outline: as §1
Staphylococcus aureus [23] = experiment: Antibacterial activity against methicillin-resistant Staphylococcus aureus 10-1 after 18 hrs by two fold serial dilution method; settings: 10-1, 18 h; outline: as §2
Staphylococcus aureus [24] = experiment: Antibacterial activity against methicillin-resistant Staphylococcus aureus 10-2 after 18 hrs by two fold serial dilution method; settings: 10-2, 18 h; outline: as §2
Staphylococcus aureus [25] = experiment: Antibacterial activity against methicillin-resistant Staphylococcus aureus 10-3 after 18 hrs by two fold serial dilution method; settings: 10-3, 18 h; outline: as §2
Staphylococcus aureus [26] = experiment: Antibacterial activity against methicillin-resistant Staphylococcus aureus 10-4 after 18 hrs by two fold serial dilution method; settings: 10-4, 18 h; outline: as §2
Staphylococcus aureus [27] = experiment: Antibacterial activity against methicillin-sensitive Staphylococcus aureus 10-1 after 18 hrs by two fold serial dilution method; settings: 10-1, 18 h; outline: as §1
Staphylococcus aureus [28] = experiment: Antibacterial activity against methicillin-sensitive Staphylococcus aureus 10-2 after 18 hrs by two fold serial dilution method; settings: 10-2, 18 h; outline: as §1
Staphylococcus aureus [29] = experiment: Antibacterial activity against methicillin-sensitive Staphylococcus aureus 10-3 after 18 hrs by two fold serial dilution method; settings: 10-3, 18 h; outline: as §1
Staphylococcus aureus [30] = experiment: Antibacterial activity against methicillin-sensitive Staphylococcus aureus 10-4 after 18 hrs by two fold serial dilution method; settings: 10-4, 18 h; outline: as §1
Staphylococcus aureus [31] = experiment: Antibacterial activity against methicillin-sensitive Staphylococcus aureus 10-5 after 18 hrs by two fold serial dilution method; settings: 10-5, 18 h; outline: as §1
Staphylococcus aureus [32] = experiment: Antibacterial activity against methicillin-sensitive Staphylococcus aureus 10-6 after 18 hrs by two fold serial dilution method; settings: 10-6, 18 h; outline: as §1
[33] = system: Staphylococcus epidermidis; experiment: Antibacterial activity against methicillin-resistant Staphylococcus epidermidis 10-1 after 18 hrs by two fold serial dilution method; settings: 10-1, 18 h; outline: as §2
[34] = system: Staphylococcus epidermidis; experiment: Antibacterial activity against methicillin-resistant Staphylococcus epidermidis 10-2 after 18 hrs by two fold serial dilution method; settings: 10-2, 18 h; outline: as §2
[35] = system: Staphylococcus epidermidis; experiment: Antibacterial activity against methicillin-sensitive Staphylococcus epidermidis 10-1 after 18 hrs by two fold serial dilution method; settings: 10-1, 18 h; outline: as §1
[36] = system: Staphylococcus epidermidis; experiment: Antibacterial activity against methicillin-sensitive Staphylococcus epidermidis 10-2 after 18 hrs by two fold serial dilution method; settings: 10-2, 18 h; outline: as §1
Streptococcus pneumoniae = experiment: Antibacterial activity against Streptococcus pneumoniae 10-1 after 18 hrs by two fold serial dilution method; settings: 10-1, 18 h; outline: as §1
Enterococcus faecium [37] = experiment: Antibacterial activity against Enterococcus faecium 09-2 after 18 hrs by two fold serial dilution method; settings: 09-2, 18 h; outline: as §1
Enterococcus faecium [38] = experiment: Antibacterial activity against Enterococcus faecium 09-3 after 18 hrs by two fold serial dilution method; settings: 09-3, 18 h; outline: as §1
Enterococcus faecium [39] = experiment: Antibacterial activity against Enterococcus faecium 09-4 after 18 hrs by two fold serial dilution method; settings: 09-4, 18 h; outline: as §1
Enterococcus faecium [40] = experiment: Antibacterial activity against Enterococcus faecium 09-5 after 18 hrs by two fold serial dilution method; settings: 09-5, 18 h; outline: as §1
Enterococcus faecium [41] = experiment: Antibacterial activity against Enterococcus faecium 09-6 after 18 hrs by two fold serial dilution method; settings: 09-6, 18 h; outline: as §1
Enterococcus faecalis [42] = experiment: Antibacterial activity against Enterococcus faecalis 09-1 after 18 hrs by two fold serial dilution method; settings: 09-1, 18 h; outline: as §1
Enterococcus faecalis [43] = experiment: Antibacterial activity against Enterococcus faecalis 09-2 after 18 hrs by two fold serial dilution method; settings: 09-2, 18 h; outline: as §1
Escherichia coli [44] = experiment: Antibacterial activity against Escherichia coli ATCC 25922 after 18 hrs by two fold serial dilution method; settings: ATCC 25922, 18 h; outline: as §1
Escherichia coli [45] = experiment: Antibacterial activity against Escherichia coli 09-1 after 18 hrs by two fold serial dilution method; settings: 09-1, 18 h; outline: as §1
Escherichia coli [46] = experiment: Antibacterial activity against Escherichia coli 09-2 after 18 hrs by two fold serial dilution method; settings: 09-2, 18 h; outline: as §1
Escherichia coli [47] = experiment: Antibacterial activity against Escherichia coli 09-3 after 18 hrs by two fold serial dilution method; settings: 09-3, 18 h; outline: as §1

Question: Which results are given for `NCC1CN(c2nc3c(cc2F)c(=O)c(C(=O)O)cn3C2CC2)C/C1=N\OC(F)F` (racemic)?
Answer: MIC (Escherichia coli [1]): 16 µg/mL (≈ 37.6 µM); MIC (Escherichia coli [2]): 0.5 µg/mL (≈ 1.18 µM); MIC (Escherichia coli [3]): 8 µg/mL (≈ 18.8 µM); MIC (Klebsiella pneumoniae [4]): 32 µg/mL (≈ 75.2 µM); MIC (Klebsiella pneumoniae [5]): 0.015 µg/mL (≈ 0.0353 µM); MIC (Klebsiella pneumoniae [6]): 0.5 µg/mL (≈ 1.18 µM); MIC (Pseudomonas aeruginosa [7]): 0.5 µg/mL (≈ 1.18 µM); MIC (Pseudomonas aeruginosa [8]): 0.5 µg/mL (≈ 1.18 µM); MIC (Pseudomonas aeruginosa [9]): 32 µg/mL (≈ 75.2 µM); MIC (Pseudomonas aeruginosa [10]): 4 µg/mL (≈ 9.4 µM); Ratio ED50 (Pseudomonas aeruginosa [11]): 5.2; Ratio ED50 (Pseudomonas aeruginosa [12]): 6.1; MIC [13]: 2 µg/mL (≈ 4.7 µM); ED50 (Staphylococcus aureus [14]): 14.3 mg/kg; ED50 [15]: 16.9 mg/kg; ED50 (Escherichia coli [16]): 5.83 mg/kg; ED50 (Klebsiella pneumoniae [17]): 100 mg/kg; ED50 (Pseudomonas aeruginosa [18]): 21.3 mg/kg; Ratio ED50 [19]: 1.4; Ratio ED50 [20]: 1.4; MIC (Enterococcus faecium [21]): 32 µg/mL (≈ 75.2 µM); MIC (Staphylococcus aureus [22]): 0.015 µg/mL (≈ 0.0353 µM); MIC (Staphylococcus aureus [23]): 16 µg/mL (≈ 37.6 µM); MIC (Staphylococcus aureus [24]): 1 µg/mL (≈ 2.35 µM); MIC (Staphylococcus aureus [25]): 16 µg/mL (≈ 37.6 µM); MIC (Staphylococcus aureus [26]): 32 µg/mL (≈ 75.2 µM); MIC (Staphylococcus aureus [27]): 0.015 µg/mL (≈ 0.0353 µM); MIC (Staphylococcus aureus [28]): 4 µg/mL (≈ 9.4 µM); MIC (Staphylococcus aureus [29]): 0.06 µg/mL (≈ 0.141 µM); MIC (Staphylococcus aureus [30]): 0.5 µg/mL (≈ 1.18 µM); MIC (Staphylococcus aureus [31]): 0.008 µg/mL (≈ 0.0188 µM); MIC (Staphylococcus aureus [32]): 0.06 µg/mL (≈ 0.141 µM); MIC [33]: 4 µg/mL (≈ 9.4 µM); MIC [34]: 0.25 µg/mL (≈ 0.588 µM); MIC [35]: 64 µg/mL (≈ 150 µM); MIC [36]: 32 µg/mL (≈ 75.2 µM); MIC (Streptococcus pneumoniae): 0.03 µg/mL (≈ 0.0705 µM); MIC (Enterococcus faecium [37]): 32 µg/mL (≈ 75.2 µM); MIC (Enterococcus faecium [38]): 16 µg/mL (≈ 37.6 µM); MIC (Enterococcus faecium [39]): 0.125 µg/mL (≈ 0.294 µM); MIC (Enterococcus faecium [40]): 16 µg/mL (≈ 37.6 µM); MIC (Enterococcus faecium [41]): 0.06 µg/mL (≈ 0.141 µM); MIC (Enterococcus faecalis [42]): 4 µg/mL (≈ 9.4 µM); MIC (Enterococcus faecalis [43]): 8 µg/mL (≈ 18.8 µM); MIC (Escherichia coli [44]): 0.008 µg/mL (≈ 0.0188 µM); MIC (Escherichia coli [45]): 16 µg/mL (≈ 37.6 µM); MIC (Escherichia coli [46]): 32 µg/mL (≈ 75.2 µM); MIC (Escherichia coli [47]): 16 µg/mL (≈ 37.6 µM)
